According to ChEMBL document CHEMBL1129260, “Evaluation of the stability and animal biodistribution of gadolinium (III) benzylamine-derivatized diethylenetriaminepentaacetic acid” (J Med Chem, 1996):

Experiments:
Conditions in all cases: in vivo
Rattus norvegicus [1] = organism: Rattus norvegicus; test: Biodistribution of Gd-LDTA (conjugated with mannose BSA) protein using [111In]- in mature female Sprague-Dawley rat colon after injecting for 96 hour.; format: ADME, organism-based
Rattus norvegicus [2] = organism: Rattus norvegicus; test: Biodistribution of In-LDTA (conjugated with mannoseBSA) protein using [111In]- in mature female Sprague-Dawley rat colon after injecting for 4 hour.; format: ADME, organism-based
Method in brief: (§1)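 SCN-LDTPA was coupled (pH 9 bicine, 24 h, RT) to BSA, mannosylated BSA or galactosylated BSA and FPLC-purified. The conjugate (400 μg) was labeled with 340 μCi 111In acetate at pH 5.5 for 45 min and gel-filtered. Mature female Sprague-Dawley rats received 19 μg of conjugate; four rats per time point. Blood, liver, bone, kidney and colon were taken and reported as %ID/organ.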

Rattus norvegicus [3] = organism: Rattus norvegicus; test: Biodistribution of In-LDTA (conjugated with BSA) protein using [111In]- in mature female Sprague-Dawley rat colon after injecting for 24 hour.; format: ADME, organism-based; method in brief: as §1
Rattus norvegicus [4] = organism: Rattus norvegicus; test: Biodistribution of In-LDTA (conjugated with galactose BSA)protein using [111In]- in mature female Sprague-Dawley rat blood after injecting for 4 hour.; format: ADME, organism-based; method in brief: as §1
Rattus norvegicus [5] = organism: Rattus norvegicus; test: Biodistribution of In-LDTA (conjugated with galactose BSA)protein using [111In]- in mature female Sprague-Dawley rat blood after injecting for 48 hour.; format: ADME, organism-based; method in brief: as §1
Rattus norvegicus [6] = organism: Rattus norvegicus; test: Biodistribution of In-LDTA (conjugated with galactose BSA)protein using [111In]- in mature female Sprague-Dawley rat bone after injecting for 1 hour.; format: ADME, organism-based, Bone element; method in brief: as §1
Rattus norvegicus [7] = organism: Rattus norvegicus; test: Biodistribution of In-LDTA (conjugated with galactose BSA)protein using [111In]- in mature female Sprague-Dawley rat bone after injecting for 24 hour.; format: ADME, organism-based, Bone element; method in brief: as §1
Rattus norvegicus [8] = organism: Rattus norvegicus; test: Biodistribution of In-LDTA (conjugated with galactose BSA)protein using [111In]- in mature female Sprague-Dawley rat bone after injecting for 4 hour.; format: ADME, organism-based, Bone element; method in brief: as §1
Rattus norvegicus [9] = organism: Rattus norvegicus; test: Biodistribution of In-LDTA (conjugated with galactose BSA)protein using [111In]- in mature female Sprague-Dawley rat colon after injecting for 4 hour.; format: ADME, organism-based; method in brief: as §1
Rattus norvegicus [10] = organism: Rattus norvegicus; test: Biodistribution of In-LDTA (conjugated with galactose BSA)protein using [111In]- in mature female Sprague-Dawley rat kidney after injecting for 24 hour.; format: ADME, organism-based; method in brief: as §1
Rattus norvegicus [11] = organism: Rattus norvegicus; test: Biodistribution of In-LDTA (conjugated with galactose BSA)protein using [111In]- in mature female Sprague-Dawley rat liver after injecting for 1 hour.; format: ADME, organism-based; method in brief: as §1
Rattus norvegicus [12] = organism: Rattus norvegicus; test: Biodistribution of In-LDTA (conjugated with BSA)protein using [111In]- in mature female Sprague-Dawley rat colon after injecting for 48 hr.; format: ADME, organism-based; method in brief: as §1
Rattus norvegicus [13] = organism: Rattus norvegicus; test: Biodistribution of In-LDTA (conjugated with mannoseBSA)protein using [111In]- in mature female Sprague-Dawley rat blood after injecting for 24 hour.; format: ADME, organism-based; method in brief: as §1
Rattus norvegicus [14] = organism: Rattus norvegicus; test: Biodistribution of In-LDTA protein using [111In]- in mature female Sprague-Dawley rat blood after injecting for 1 hour.; format: ADME, organism-based; method in brief: as §1
Rattus norvegicus [15] = organism: Rattus norvegicus; test: Biodistribution of Gd-LDTA (conjugated with mannose BSA) protein using [111In]- in mature female Sprague-Dawley rat liver after injecting for 96 hour.; format: ADME, organism-based
Rattus norvegicus [16] = organism: Rattus norvegicus; test: Biodistribution of In-LDTA (conjugated with BSA) protein using [111In]- in mature female Sprague-Dawley rat blood after injecting for 4 hour.; format: ADME, organism-based; method in brief: as §1
Rattus norvegicus [17] = organism: Rattus norvegicus; test: Biodistribution of Gd-DTA (conjugated with BSA)protein using [111In]- in mature female Sprague-Dawley rat liver after injecting for 1 hour.; format: ADME, organism-based
Method in brief: (§2)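 Conjugate of SCN-LDTPA with BSA, mannosylated BSA or galactosylated BSA (10 equiv chelate, pH 9 bicine, RT 24 h; FPLC-purified) was labelled with 340 μCi 111In acetate at pH 5.5 for 45 min. It was then gel-filtered (Biospin-6) and checked for purity by FPLC. Mature female Sprague-Dawley rats received 19 μg of conjugate. Four rats per time point (1, 4, 24, 48 h) were killed; blood, liver, bone, kidney and colon were taken and %ID/organ was calculated.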

Rattus norvegicus [18] = organism: Rattus norvegicus; test: Biodistribution of Gd-DTA (conjugated with BSA)protein using [111In]- in mature female Sprague-Dawley rat liver after injecting for 4 hour.; format: ADME, organism-based; method in brief: as §2
Rattus norvegicus [19] = organism: Rattus norvegicus; test: Biodistribution of Gd-DTA (conjugated with BSA) protein using [111In]- in mature female Sprague-Dawley rat colon after injecting for 48 hour.; format: ADME, organism-based; method in brief: as §2
Rattus norvegicus [20] = organism: Rattus norvegicus; test: Biodistribution of Gd-DTA (conjugated with BSA)protein using [111In]- in mature female Sprague-Dawley rat blood after injecting for 48 hour.; format: ADME, organism-based; method in brief: as §2
Rattus norvegicus [21] = organism: Rattus norvegicus; test: Biodistribution of Gd-DTA (conjugated with BSA)protein using [111In]- in mature female Sprague-Dawley rat blood after injecting for 96 hour.; format: ADME, organism-based
Rattus norvegicus [22] = organism: Rattus norvegicus; test: Biodistribution of Gd-DTA (conjugated with BSA)protein using [111In]- in mature female Sprague-Dawley rat bone after injecting for 1 hour.; format: ADME, organism-based, Bone element; method in brief: as §2
Rattus norvegicus [23] = organism: Rattus norvegicus; test: Biodistribution of Gd-DTA (conjugated with BSA)protein using [111In]- in mature female Sprague-Dawley rat colon after injecting for 1 hour.; format: ADME, organism-based; method in brief: as §2
Rattus norvegicus [24] = organism: Rattus norvegicus; test: Biodistribution of Gd-DTA (conjugated with BSA)protein using [111In]- in mature female Sprague-Dawley rat colon after injecting for 24 hour.; format: ADME, organism-based; method in brief: as §2
Rattus norvegicus [25] = organism: Rattus norvegicus; test: Biodistribution of Gd-LDTA (conjugated with galactose BSA) protein using [111In]- in mature female Sprague-Dawley rat blood after injecting for 24 hour.; format: ADME, organism-based; method in brief: as §2
Rattus norvegicus [26] = organism: Rattus norvegicus; test: Biodistribution of Gd-LDTA (conjugated with galactose BSA) protein using [111In]- in mature female Sprague-Dawley rat colon after injecting for 24 hour.; format: ADME, organism-based; method in brief: as §2
Rattus norvegicus [27] = organism: Rattus norvegicus; test: Biodistribution of Gd-LDTA (conjugated with galactose BSA) protein using [111In]- in mature female Sprague-Dawley rat colon after injecting for 48 hour.; format: ADME, organism-based; method in brief: as §2
Rattus norvegicus [28] = organism: Rattus norvegicus; test: Biodistribution of Gd-LDTA (conjugated with galactose BSA) protein using [111In]- in mature female Sprague-Dawley rat kidney after injecting for 1 hour.; format: ADME, organism-based; method in brief: as §2
Rattus norvegicus [29] = organism: Rattus norvegicus; test: Biodistribution of Gd-LDTA (conjugated with galactose BSA) protein using [111In]- in mature female Sprague-Dawley rat kidney after injecting for 4 hour.; format: ADME, organism-based; method in brief: as §2
Rattus norvegicus [30] = organism: Rattus norvegicus; test: Biodistribution of Gd-LDTA (conjugated with galactose BSA) protein using [111In]- in mature female Sprague-Dawley rat kidney after injecting for 96 hour.; format: ADME, organism-based
Rattus norvegicus [31] = organism: Rattus norvegicus; test: Biodistribution of Gd-LDTA (conjugated with galactose BSA) protein using [111In]- in mature female Sprague-Dawley rat liver after injecting for 1 hour.; format: ADME, organism-based; method in brief: as §2
Rattus norvegicus [32] = organism: Rattus norvegicus; test: Biodistribution of Gd-LDTA (conjugated with mannose BSA) protein using [111In]- in mature female Sprague-Dawley rat bone after injecting for 48 hour.; format: ADME, organism-based, Bone element; method in brief: as §2
Rattus norvegicus [33] = organism: Rattus norvegicus; test: Biodistribution of Gd-LDTA (conjugated with mannose BSA) protein using [111In]- in mature female Sprague-Dawley rat blood after injecting for 24 hour.; format: ADME, organism-based; method in brief: as §2
Rattus norvegicus [34] = organism: Rattus norvegicus; test: Biodistribution of Gd-LDTA (conjugated with galactose BSA) protein using [111In]- in mature female Sprague-Dawley rat bone after injecting for 96 hour.; format: ADME, organism-based, Bone element
Rattus norvegicus [35] = organism: Rattus norvegicus; test: Biodistribution of In-LDTA (conjugated with galactose BSA)protein using [111In]- in mature female Sprague-Dawley rat kidney after injecting for 48 hour.; format: ADME, organism-based; method in brief: as §1
Rattus norvegicus [36] = organism: Rattus norvegicus; test: Biodistribution of Gd-DTA (conjugated with BSA)protein using [153Gd]- in mature female Sprague-Dawley rat bone after injecting for 96 hour.

`Nc1ccc(CC(C(=O)O)N(CCN(CC(=O)O)CC(=O)O)CCN(CC(=O)O)CC(=O)O)cc1` (stereo unspecified) showed an ID/organ (Rattus norvegicus [1]) of 0.241%, an ID/organ (Rattus norvegicus [2]) of 0.156% and an ID/organ (Rattus norvegicus [3]) of 2.87%. For the same molecule, the ID/organ (Rattus norvegicus [4]) was 0.0462%, the ID/organ (Rattus norvegicus [5]) was 0.0267% and the ID/organ (Rattus norvegicus [6]) was 0.227%. For the same molecule, the ID/organ (Rattus norvegicus [7]) was 0.379%, the ID/organ (Rattus norvegicus [8]) was 0.329% and the ID/organ (Rattus norvegicus [9]) was 4.8%. For the same molecule, the ID/organ (Rattus norvegicus [10]) was 0.112%, the ID/organ (Rattus norvegicus [11]) was 99.7% and the ID/organ (Rattus norvegicus [12]) was 5.52%. The ID/organ (Rattus norvegicus [13]) was 0.129%, the ID/organ (Rattus norvegicus [14]) was 61.3% and the ID/organ (Rattus norvegicus [15]) was 24.4%. The ID/organ (Rattus norvegicus [16]) was 53.8%, the ID/organ (Rattus norvegicus [17]) was 14.2% and the ID/organ (Rattus norvegicus [18]) was 18.6%. It also gave an ID/organ (Rattus norvegicus [19]) of 2.37%, an ID/organ (Rattus norvegicus [20]) of 3.37% and an ID/organ (Rattus norvegicus [21]) of 0.418%. For the same molecule, the ID/organ (Rattus norvegicus [22]) was 18.1%, the ID/organ (Rattus norvegicus [23]) was 0.952% and the ID/organ (Rattus norvegicus [24]) was 2.83%. For the same molecule, the ID/organ (Rattus norvegicus [25]) was 0.02%, the ID/organ (Rattus norvegicus [26]) was 6.07% and the ID/organ (Rattus norvegicus [27]) was 35.3%. The ID/organ (Rattus norvegicus [28]) was 0.114%, the ID/organ (Rattus norvegicus [29]) was 0.105% and the ID/organ (Rattus norvegicus [30]) was 0.193%. For the same molecule, the ID/organ (Rattus norvegicus [31]) was 91.3%, the ID/organ (Rattus norvegicus [32]) was 20.4% and the ID/organ (Rattus norvegicus [33]) was 0.063%. It also gave an ID/organ (Rattus norvegicus [34]) of 9.55%, an ID/organ (Rattus norvegicus [35]) of 0.14% and an ID/organ (Rattus norvegicus [36]) of 44.6%.
